In ChEMBL document CHEMBL1156136, “Hypoxia-activated prodrugs: substituent effects on the properties of nitro seco-1,2,9,9a-tetrahydrocyclopropa[c]benz[e]indol-4-one (nitroCBI) prodrugs of DNA minor groove alkylating agents” (J Med Chem, 2009):

Key:
[1] = system: SK-OV-3; assay: Cytotoxicity against human SKOV3 cells in oxic condition after 4 hrs by sulforhodamine B assay; format: functional, cell-based; conditions: SK-OV-3, 4 h
Outline: (§1)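 Log-phase monolayers exposed to drug for 4 h under aerobic (20% O2) or anoxic (<20 ppm O2) conditions, then sulforhodamine B staining 5 days later. IC50 interpolated as concentration lowering cell density to 50% of same-plate controls. HCR = IC50(oxic)/IC50(hypoxic), mean of intraexperiment ratios. A549 P450R line is a stable transfectant with 9-fold higher cytochrome c reduction rate than parent.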

[2] = system: SK-OV-3; assay: Cytotoxicity against human SKOV3 cells in hypoxic condition after 4 hrs by sulforhodamine B assay; format: functional, cell-based; conditions: SK-OV-3, 4 h; outline: as §1
[3] = system: SK-OV-3; assay: Hypoxic cytotoxicity ratio, IC50 for human SKOV3 cells in oxic condition to IC50 for human SKOV3 cells in hypoxic condition; format: functional; outline: as §1
[4] = system: HT-29; assay: Cytotoxicity against human HT-29 cells in oxic condition after 4 hrs by sulforhodamine B assay; format: functional, cell-based; conditions: HT-29, 4 h; outline: as §1
[5] = system: HT-29; assay: Cytotoxicity against human HT-29 cells in hypoxic condition after 4 hrs by sulforhodamine B assay; format: functional, cell-based; conditions: HT-29, 4 h; outline: as §1
[6] = system: HT-29; assay: Hypoxic cytotoxicity ratio, IC50 for human HT-29 cells in oxic condition to IC50 for human HT-29 cells in hypoxic condition; format: functional; outline: as §1

SMILES | IC50 [1] | IC50 [2] | Ratio IC50 [3] | IC50 [4] | IC50 [5] | Ratio IC50 [6]
COc1cc2cc(C(=O)N3CC(CCl)c4c3cc([N+](=O)[O-])c3c(C(C)=O)cccc43)[nH]c2c(OC)c1OC (centres undefined) | 0.5 µM | 0.00014 µM | 3.4 | 0.68 µM | 0.00033 µM | 2
CN(C)CCOc1ccc2[nH]c(C(=O)N3CC(CCl)c4c3cc([N+](=O)[O-])c3cc(S(C)(=O)=O)ccc43)cc2c1 (centres undefined) | 1.3 µM | 0.00012 µM | 11 | 0.97 µM | 0.00027 µM | 4
CN(C)CCOc1ccc2[nH]c(C(=O)N3CC(CCl)c4c3cc(N)c3ccccc43)cc2c1 (centres undefined) | 6.8 µM | 0.0066 µM | 0.97 | 5 µM | 0.0035 µM | 1.3
COc1cc2cc(C(=O)N3CC(CCl)c4c3cc([N+](=O)[O-])c3cc(C#N)ccc43)[nH]c2c(OC)c1OC (centres undefined) | 6.4 µM | 1 µM | 13 | 5.3 µM | 2.4 µM | 2.5
CN(C)CCOc1ccc2[nH]c(C(=O)N3CC(CCl)c4c3cc([N+](=O)[O-])c3ccc(C#N)cc43)cc2c1 (centres undefined) | 1.2 µM | 0.88 µM | 1.5 | 1.4 µM | 1.2 µM | 1.4
COc1cc2cc(C(=O)N3CC(CCl)c4c3cc([N+](=O)[O-])c3cc([N+](=O)[O-])ccc43)[nH]c2c(OC)c1OC (centres undefined) | 16 µM | 0.24 µM | 70 | 14 µM | 1.3 µM | 12
CC(=O)c1cccc2c3c(cc([N+](=O)[O-])c12)N(C(=O)c1cc2cc(OCCN(C)C)ccc2[nH]1)CC3CCl (centres undefined) | 0.64 µM | 0.052 µM | 12 | 0.2 µM | 0.035 µM | 5.2
COc1cc2cc(C(=O)N3CC(CCl)c4c3cc([N+](=O)[O-])c3cc(S(C)(=O)=O)ccc43)[nH]c2c(OC)c1OC (centres undefined) | 17 µM | 0.0093 µM | 1.9 | 14 µM | 0.0072 µM | 2
CN(C)CCOc1ccc2[nH]c(C(=O)N3CC(CCl)c4c3cc(N)c3ccc(S(C)(=O)=O)cc43)cc2c1 (centres undefined) | 18 µM | 0.012 µM | 1.5 | 29 µM | 0.016 µM | 1.9
